This sample holds only a part of the variants without activity.

Sequences and labels used below:
B1: tRNA (parent)
chain: GUUCCGUUGGCGUAAUGGUAACGCGUCUCCCUCCUAAGGAGAAGACUGCGGGUUCGAGUCCCGUACGGAACG

The series covers variants of B1. Kind of series: yeast fitness relative to wild type (ratio to wild type); higher = fitter; tRNA-Arg(CCU), competitive growth, 37 C, YPD. The method in brief:
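Gene amplicons from the start population and from each of six end populations were read by 100-nucleotide paired-end sequencing. Those end populations came from pooled Saccharomyces cerevisiae strains carrying tRNA-Arg(CCU) gene variants at the native locus, competed in YPD at 37°C for 24 hours. Fitness relative to wild type was worked out from changes in genotype frequencies. Genotypes needed ≥ 100 starting reads, and estimates < 0.5 were set to 0.5.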
As to U54G A57U A65U, the yeast fitness was not above 0.5.

Consider C4G G39C, for which the yeast fitness turned out to be 0.747.

For U26G A42G A43C C46G, the yeast fitness turned out to be 0.677.

Consider U3G U8C C33U C66A, for which the yeast fitness is not above 0.5.

As to A21G C22A G25A C46U U54A, the yeast fitness was not above 0.5.

A15C U26C C62U: the yeast fitness is not above 0.5.

U3C A45C G48A: the yeast fitness amounted to 0.937.

For the variant C5U C22G U47C, the yeast fitness stood at 0.687.

In the case of A57U C61U, the yeast fitness stood at 0.642.

In the case of U7C C34U C66U, the yeast fitness is not above 0.5.

Consider G44C G56C, for which the yeast fitness stood at 0.58.

As for G12C C22U A43C G68C, the yeast fitness amounted to 0.556.

C11U A43U C66U: the yeast fitness was 0.555.

For C4G U32C A45U, the yeast fitness came out at 0.537.

As for U7A G10A C55U C61G A65G G68A, the yeast fitness was not above 0.5.

As to U7G G48A C62U, the yeast fitness came out at 0.628.

As to C33G C62A G67C, the yeast fitness is not above 0.5.

Take U13A A37U: the yeast fitness amounted to 0.63.

Turning to C34U G39C, the yeast fitness stood at 0.571.

On to A14G C24U A57G, for which the yeast fitness is 0.639.

For U7A A20C A69C, the yeast fitness is 0.609.

For the variant A21U C46U C55A G56C, the yeast fitness is not above 0.5.

As to G18C A57U C61U, the yeast fitness was not above 0.5.

With A21U C30U A40C U59C C62U G67U, the yeast fitness worked out at 0.554.

On to U32A C34G C55G G68A A70C, for which the yeast fitness is not above 0.5.

In the case of C24A C33A A37U G50C C61U, the yeast fitness is not above 0.5.

Regarding U35A A57U U59C, the yeast fitness was not above 0.5.

For the variant U13G C24U G44A G58C, the yeast fitness was 0.508.

For C4U U19A, the yeast fitness was determined as 1.04.

Take C5U C11U C62U G68A: the yeast fitness was not above 0.5.

On to C4U C49A C66U, for which the yeast fitness was found to be 0.612.

Regarding C5A C33A, the yeast fitness was 0.67.

As to C5U C11G C49U C61A, the yeast fitness was not above 0.5.

As to G6A C49U, the yeast fitness came to 0.959.

Consider C5G A37C A43G A45U G51C C62G, for which the yeast fitness is not above 0.5.

C22A U28G G58C: the yeast fitness is not above 0.5.

For G9C G38C, the yeast fitness turned out to be 0.546.

With C4A A14C A70G, the yeast fitness is not above 0.5.

For G18C G58A, the yeast fitness was 0.701.

On to C11A A15U A21U A36C A37U C55U, for which the yeast fitness was not above 0.5.

With C29A C30U G48A G50A, the yeast fitness was not above 0.5.

In the case of G25C C33G C60A, the yeast fitness was not above 0.5.

For G10C C27U U47G, the yeast fitness was 0.632.

Turning to A14G G48A C66U, the yeast fitness was determined as 0.645.

On to C22A A57G, for which the yeast fitness was 0.916.

In the case of G41C G48C, the yeast fitness was determined as 0.813.

C5G U19G C22U A43C G51A: the yeast fitness was not above 0.5.

Regarding C24U C46U G51C, the yeast fitness is not above 0.5.

As to U7A C22U U28A C29G C33A A42U A70U, the yeast fitness was not above 0.5.

With U3A C49A, the yeast fitness came out at 0.609.

For the variant C11U C27U C46U A57U, the yeast fitness is 0.647.

With C27G G48C C49G, the yeast fitness was 0.503.

With A21G A65G, the yeast fitness is 1.01.

Take C5U C46U U59G: the yeast fitness was determined as 0.538.

For the variant U3A G9C A20G C29A G56A G67U, the yeast fitness is not above 0.5.

As to C27A U64A, the yeast fitness worked out at 0.748.

Consider G12A C22U A57U, for which the yeast fitness is not above 0.5.

Take G18C C29U C30U G67A: the yeast fitness was not above 0.5.

On to G12A A42C G50C, for which the yeast fitness was not above 0.5.

For G10A C11G C60A G67U, the yeast fitness worked out at 0.512.

U26C C33G A42U: the yeast fitness was not above 0.5.

Take C22A A69C: the yeast fitness amounted to 0.874.

Regarding U7A C11U U16A G25A, the yeast fitness was not above 0.5.

A43U C46G: the yeast fitness is 0.829.

With G51C C60G G67U, the yeast fitness was not above 0.5.

For U3G U8C A70C, the yeast fitness was found to be 0.59.

Turning to A21C C31G C62U A69G, the yeast fitness was not above 0.5.

Regarding C5G C46G C49G C62A, the yeast fitness is not above 0.5.

For G18C C24G U35C G50C C55G, the yeast fitness was not above 0.5.

Take A45C G48A G67A: the yeast fitness worked out at 0.829.

As to A21C C27U A57G, the yeast fitness stood at 0.79.

Turning to C11U U26A A36U, the yeast fitness is not above 0.5.

Take U47C C61G: the yeast fitness came to 0.671.

As for A20G C27U U28G G68A, the yeast fitness was not above 0.5.

For the variant U2A A37U U53A C62U, the yeast fitness is not above 0.5.

Consider C22G U32A C60A A69C, for which the yeast fitness was found to be 0.619.

On to C5G C27G U32C C33U G56A A69U, for which the yeast fitness is not above 0.5.

Regarding C24G C31G A36G G44A A69G, the yeast fitness is not above 0.5.

Take G9A C11U A36C G48C: the yeast fitness was not above 0.5.

In the case of A20U G25C, the yeast fitness is 0.885.

Consider C24G A43G, for which the yeast fitness was 0.573.

Regarding A14G C49A, the yeast fitness is 0.694.

As to G48C C66A, the yeast fitness is 0.633.

G17C G58C: the yeast fitness is 0.528.

As to C29U A45C G63A, the yeast fitness turned out to be 0.578.

On to C29U C33U G39C A57U, for which the yeast fitness was not above 0.5.

Turning to C34U A37U C46A G51A, the yeast fitness is 0.567.

As for C5G A42U G63A, the yeast fitness was determined as 0.531.

Take A37U G48A C61U: the yeast fitness stood at 0.531.

Consider C29U A43U C46A C61G G68A, for which the yeast fitness is 0.567.

With U2G C5A A57U, the yeast fitness is not above 0.5.

For A43U C61U, the yeast fitness is 0.969.

Take G12A C29U U35A G44C C61A: the yeast fitness is not above 0.5.

On to A21U C27G C30G, for which the yeast fitness is not above 0.5.

Take A20C U47A G48C: the yeast fitness turned out to be 0.526.

As to G12C U26A U35A, the yeast fitness was not above 0.5.

For U28A C46A, the yeast fitness turned out to be 0.846.

With C5A U47C A70G, the yeast fitness amounted to 0.705.

On to C4G C55A, for which the yeast fitness worked out at 0.778.

On to U7A A20C G58A G63A, for which the yeast fitness was not above 0.5.

Regarding C4U G12A A20G C22U A57G, the yeast fitness was not above 0.5.

Turning to U8A C11U C61U C62U C66A, the yeast fitness is not above 0.5.

Regarding A40U A42C C66A, the yeast fitness is not above 0.5.

C4A U16A: the yeast fitness turned out to be 0.823.

In the case of A40C C62G, the yeast fitness came out at 0.66.

In the case of U19C C29G U54A A65C, the yeast fitness is not above 0.5.

For the variant C4U G9A C22A U26A G52C G67A, the yeast fitness is not above 0.5.

Take A20G U32C: the yeast fitness came to 0.949.

On to G48A C62U, for which the yeast fitness was 1.01.

Take C5A C24U G25C C30G G50C G56A C66U: the yeast fitness is not above 0.5.

For C27G A37C G39A A45C A65U, the yeast fitness was not above 0.5.

As to C4U C24U C30A, the yeast fitness is 0.597.

Take G17A C31A G48C: the yeast fitness was not above 0.5.

For G6A C29G U32C A69C, the yeast fitness was not above 0.5.

C5A U19C C34G C55A U64G A69C: the yeast fitness was 0.598.

Regarding C4G C5U A20U G39C A40G A70U, the yeast fitness was not above 0.5.

Consider G58A A65U, for which the yeast fitness was 1.04.

For G25C C31A, the yeast fitness came to 0.677.

Take C5U C31A A40G C61U A65U: the yeast fitness is not above 0.5.

On to G12A U28A A40U, for which the yeast fitness is 0.647.

On to G9C G12A G48C C62A, for which the yeast fitness was not above 0.5.

For U8C A15C C34U A57C, the yeast fitness is not above 0.5.

As for C27G C31G G38C, the yeast fitness is 0.504.

As to A21U C31G, the yeast fitness was 0.842.

For the variant G18C G23A G25A C49U C60G, the yeast fitness was not above 0.5.

As to U13A C22G C31G C61A, the yeast fitness came out at 0.512.

Consider U2C G12A C24A U28A A42C U47G C49G, for which the yeast fitness was found to be 0.582.

With G25A C49A, the yeast fitness came to 0.691.

In the case of C11A C27U C31A, the yeast fitness is not above 0.5.

Regarding U2A A15G C24U U54C, the yeast fitness turned out to be 0.726.

Consider C5G C31G, for which the yeast fitness was found to be 0.824.

As to C62U A65U G68C, the yeast fitness is 0.602.

As to C66U G68C, the yeast fitness is 0.779.

G10C C11U A20C A57U: the yeast fitness is not above 0.5.

For U26A C33A C34G, the yeast fitness stood at 0.644.

Regarding G6C U7A G39C C55U A70G, the yeast fitness is not above 0.5.

With G12C G18C, the yeast fitness is 0.55.

Turning to C4A C34G C46G G56A, the yeast fitness was not above 0.5.

On to G10C U35G A43C U47C C55U C66U, for which the yeast fitness is not above 0.5.

Take C4G G6C G25A C29A C31A C33G: the yeast fitness was determined as 0.59.

Consider U8A U13A A14C U16A G63A G67A, for which the yeast fitness was not above 0.5.

Turning to A45G C61G A65C A70U, the yeast fitness was not above 0.5.

On to C22A G63A, for which the yeast fitness turned out to be 0.983.

Consider G44A G51C, for which the yeast fitness came to 0.572.

With U3C C24U A40G C46A, the yeast fitness amounted to 0.702.

For the variant A42U G50A A65C, the yeast fitness is not above 0.5.

Take U19G A42U C55U: the yeast fitness amounted to 0.692.

A40G C61U G68A: the yeast fitness is not above 0.5.

On to G50A A69C, for which the yeast fitness turned out to be 0.74.

In the case of U16C C46U A69C, the yeast fitness is 0.783.

In the case of C4U U32G A57G, the yeast fitness is not above 0.5.

C4U C24A C30G A65U C66A: the yeast fitness is not above 0.5.

For A15U C46G C55A A69U, the yeast fitness is not above 0.5.

With C11A C27A, the yeast fitness was 0.654.

For C22A C29U, the yeast fitness was 0.621.

For the variant U32A C34U, the yeast fitness was 0.531.

In the case of A37U G41C, the yeast fitness was 0.68.

G9U A37U G50C C66U: the yeast fitness is not above 0.5.

Consider C27A U54C C66A, for which the yeast fitness is not above 0.5.

For A14G U28A A45C U53A, the yeast fitness is not above 0.5.

In the case of U2C C11G C22G, the yeast fitness was not above 0.5.

With C4A G39C C49A, the yeast fitness is not above 0.5.

G25A A37C G68U: the yeast fitness is 0.702.

As to C5G A21G C33A G68C A69U, the yeast fitness is not above 0.5.

Consider U32G U35A G38C C46G, for which the yeast fitness is not above 0.5.

Regarding C27U A40G C62G G68A, the yeast fitness was not above 0.5.

On to C27G C30U A65U A70U, for which the yeast fitness was determined as 0.594.
